The values that follow come from ChEMBL document CHEMBL1141286, “Benzochromenones from the marine crinoid Comantheria rotula inhibit hypoxia-inducible factor-1 (HIF-1) in cell-based reporter assays and differentially suppress the growth of certain tumor cell lines” (J Nat Prod, 2007).

Structures are written as SMILES. Active and inactive are the calls of the source. No cut-off for these calls is given here.

Test [1] is described as follows: Inhibition of HIF1 activation in PC3 cells by TK-luciferase assay. Format: cell-based. The conditions noted are these: Homo sapiens, PC-3. In outline:
(§1)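 HIF-1 reporter (pHRE-TK-Luc) assays in transfected PC-3 or T47D cells; HIF-1 induced by hypoxia or by the hypoxia mimetic 1,10-phenanthroline (10 μM); compounds at half-log concentrations; luciferase activity measured; IC50 from experiments in triplicate.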

Test [2] addresses Hypoxia inducible factors; HIF-1-alpha, HIF-2-alpha (Homo sapiens, UniProt Q16665+Q99814). As to the kind of experiment: Inhibition of HIF1 activation in human T47D cells by TK-luciferase assay. The format is cell-based. Put shortly: as §1
Test [3] deals with T47D. As to the kind of experiment: Inhibition of 1,10-phenanthroline-induced VEGF protein secretion in human T47D cells at 10 uM after 16 hrs by ELISA. The format is functional, cell-based. In outline: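 T47D cells stimulated with 1,10-phenanthroline, compound at 10 μM; secreted VEGF in conditioned media by ELISA, normalized to cell-lysate protein.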
Test [4] in a line: Inhibition of 1,10-phenanthroline-induced HIF1 activation in T47D cells by TK-luciferase assay. Format: cell-based. To be noted: Homo sapiens. In outline:
as §1

Test [5] deals with T47D. Kind of test: Inhibition of hypoxia induced VEGF protein secretion in human T47D cells at 10 uM after 16 hrs by ELISA. Format: functional. Also noted: scale not given: the % may be the effect or the level left. In outline:
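Exponentially growing T47D cells exposed to hypoxia (1% O2) with compound (10 μM) for 16 hr; secreted VEGF protein in conditioned media by ELISA, normalized to protein in cell lysates (micro BCA).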

Test [6] is described as follows: Inhibition of 1,10-phenanthroline-induced HIF1 activation in PC3 cells by TK-luciferase assay. The format is cell-based. The conditions noted are these: Homo sapiens, PC-3. Put shortly: as §1
The nature of test [7]: DPPH radical scavenging activity relative to Trolox. Set-up: concentration or dose not given beside the values. The format is functional. In outline: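 Compounds were made up as DMSO stocks and diluted in isopropanol to a final 10 μM. Each was mixed with DPPH in isopropanol at 10 μM or 30 μM DPPH, and absorbance was read at 515 nm. Scavenging was calculated as [1 − OD515(compound)/OD515(control)] × 100, then expressed as a percentage of Trolox activity. One experiment was run in triplicate.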

Test [8] can be described thus: Inhibition of luciferase at 30 uM. In outline:
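Purified recombinant firefly luciferase (QuantiLum, 46.8 μg mL−1) mixed with compound in passive lysis buffer containing BSA (1 mg mL−1); equal volume of luciferase substrate added, light output read; percentage inhibition relative to DMSO control; concentration-response curves up to 30 μM.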

`CCCc1cc(=O)c2c(O)cc3cc(O)cc(OC)c3c2o1` [COMAPARVIN]: the IC50 is above 10 µM in test [1], 3 µM in test [2], 3 µM in test [4] and above 10 µM in test [6]. The outcome in the test with T47D [3] was inactive. Besides, the Activity with T47D [5] is listed as 27%.
For `CCCc1cc(=O)c2c(OC)c3c(OC)cc(O)cc3cc2o1` [NEOCOMANTHERIN], the IC50 in test [1] turned out to be 3.2 µM; in test [2], 2.7 µM; in test [4] it was 1.9 µM; in test [6] it was 3.7 µM. The same molecule had an Activity in test [7] of 40%. The result in the test on T47D [3] was inactive. In addition, in test [8], the inhibition came out at 48%.
